Test results reported in ChEMBL document CHEMBL1122996, “Interactions of apomorphine with serum and tissue proteins” (J Med Chem, 1985).
Where “and” joins values, the source holds several entries; their conditions need not be identical. Equal entries are not always repeated.

Assays:
Mus musculus [1] = species: Mus musculus; test: Radio activity accumulation in plasma (Excreatable reactivity) on 14 days; assay type: functional
Summary of the method: (§1)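 Male CD-1 mice (~35 g, n=10 per group) given apomorphine 30 mg/kg fortified with [3H]-apomorphine (0.153 mCi/kg) ip, either once or daily for 14 days. Sampled 24 h after the last dose: plasma from infraorbital sinus (extractable and nonextractable radioactivity) and brain regions (striatum, cerebellum, forebrain without striatum). Radioactivity expressed as µg apomorphine equivalent per mL or per g […].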

Mus musculus [2] = species: Mus musculus; test: Radio activity accumulation in plasma (Excreatable reactivity) on day 1; assay type: functional; summary of the method: as §1
Homo sapiens [3] = species: Homo sapiens; test: Percentage binding to human plasma proteins was determined by measuring HPLC peak with radiochemical detection at 1.0 micro g/ml concentration in plasma; assay type: cell-free
Summary of the method: (§2)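 Fresh plasma from fasted healthy human volunteers was spiked with 1-HCl plus [³H]-1 tracer. It was incubated 10 min at 37 °C and ultrafiltered through YMT membranes (1000g, 5 min, 37 °C). Ultrafiltrate was acidified with pH 3.0 acetate buffer containing carrier 1-HCl, argon-flushed and frozen at -15 °C. Phenyl-column HPLC was read by peak-eluate collection LSC, UV peak area, or radiochemical detection. % bound was calculated from total vs ultrafiltrate using a plasma water fraction of 0.93.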

Sus scrofa [4] = species: Sus scrofa; test: Percentage binding to swine plasma proteins at 0.10 ug/mL concentration of the compound; assay type: cell-free
Summary of the method: (§3)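 Plasma came from male Sprague-Dawley rats (~450 g, ether, vena cava blood, lithium heparin) or from six mature female swine (jugular catheter, heparinized). It was spiked with 1-HCl (10 ng–50 µg/mL) containing 0.5 mCi/mL [³H]-1. Samples were ultrafiltered as for human plasma, and the ultrafiltrate was analysed by HPLC peak-collection LSC. N = 4.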

Sus scrofa [5] = species: Sus scrofa; test: Percentage binding to swine plasma proteins at 1.00 ug/mL concentration of the compound; assay type: cell-free; summary of the method: as §3
Sus scrofa [6] = species: Sus scrofa; test: Percentage binding to swine plasma proteins at 10.0 ug/mL concentration of the compound; assay type: cell-free; summary of the method: as §3
Sus scrofa [7] = species: Sus scrofa; test: Percentage binding to swine plasma proteins at 20.0 ug/mL concentration of the compound; assay type: cell-free; summary of the method: as §3
Homo sapiens [8] = species: Homo sapiens; test: Percentage binding to human plasma proteins was determined by collecting HPLC eluate at 0.01 micro g/ml concentration of compound 1 in plasma; assay type: cell-free; summary of the method: as §2
Homo sapiens [9] = species: Homo sapiens; test: Percentage binding to human plasma proteins was determined by collecting HPLC eluate at 0.10 micro g/ml concentration of compound 1 in plasma; assay type: cell-free; summary of the method: as §2
Homo sapiens [10] = species: Homo sapiens; test: Percentage binding to human plasma proteins was determined by collecting HPLC eluate at 10.0 micro g/ml concentration of compound 1 in plasma; assay type: cell-free; summary of the method: as §2
Homo sapiens [11] = species: Homo sapiens; test: Percentage binding to human plasma proteins was determined by measuring HPLC peak at 0.10 micro g/ml concentration of compound 1 in plasma; assay type: cell-free; summary of the method: as §2
Homo sapiens [12] = species: Homo sapiens; test: Percentage binding to human plasma proteins was determined by measuring HPLC peak at 1.00 micro g/ml concentration in plasma; assay type: cell-free; summary of the method: as §2
Homo sapiens [13] = species: Homo sapiens; test: Percentage binding to human plasma proteins was determined by measuring HPLC peak at 50.0 micro g/ml concentration in plasma; assay type: cell-free; summary of the method: as §2
Sus scrofa [14] = species: Sus scrofa; test: Percentage binding to swine plasma proteins at 5.0 ug/mL concentration of the compound; assay type: cell-free; summary of the method: as §3
Sus scrofa [15] = species: Sus scrofa; test: Percentage binding to swine plasma proteins at 50 ug/mL concentration of the compound; assay type: cell-free; summary of the method: as §3
Sus scrofa [16] = species: Sus scrofa; test: Percentage binding to swine plasma proteins a t0.01 ug/mL concentration of the compound; assay type: cell-free; summary of the method: as §3
Sus scrofa [17] = species: Sus scrofa; test: Percentage binding to swine plasma proteins at 100 ug/mL concentration of the compound; assay type: cell-free
Rattus norvegicus [18] = species: Rattus norvegicus; test: Percentage binding to rat plasma proteins at 0.01 ug/mL concentration of the compound; assay type: cell-free; summary of the method: as §3
Rattus norvegicus [19] = species: Rattus norvegicus; test: Percentage binding to rat plasma proteins at 0.10 ug/mL concentration of the compound; assay type: cell-free; summary of the method: as §3
Rattus norvegicus [20] = species: Rattus norvegicus; test: Percentage binding to rat plasma proteins at 10.0 ug/mL concentration of the compound; assay type: cell-free; summary of the method: as §3
Rattus norvegicus [21] = species: Rattus norvegicus; test: Percentage binding to rat plasma proteins at 1 ug/mL concentration of the compound; assay type: cell-free; summary of the method: as §3
Rattus norvegicus [22] = species: Rattus norvegicus; test: Percentage binding to rat plasma proteins at 50.0 ug/mL concentration of the compound; assay type: cell-free; summary of the method: as §3
Albumin [23] = target: T1, Albumin (Bos taurus, UniProt P02769); test: Covalent binding of compound to serum albumin after 1 hr when the level of [8,9-3H2]-1is 2.0 dpm *10e6; conditions: cattle
T1 sequence (P02769 whole entry): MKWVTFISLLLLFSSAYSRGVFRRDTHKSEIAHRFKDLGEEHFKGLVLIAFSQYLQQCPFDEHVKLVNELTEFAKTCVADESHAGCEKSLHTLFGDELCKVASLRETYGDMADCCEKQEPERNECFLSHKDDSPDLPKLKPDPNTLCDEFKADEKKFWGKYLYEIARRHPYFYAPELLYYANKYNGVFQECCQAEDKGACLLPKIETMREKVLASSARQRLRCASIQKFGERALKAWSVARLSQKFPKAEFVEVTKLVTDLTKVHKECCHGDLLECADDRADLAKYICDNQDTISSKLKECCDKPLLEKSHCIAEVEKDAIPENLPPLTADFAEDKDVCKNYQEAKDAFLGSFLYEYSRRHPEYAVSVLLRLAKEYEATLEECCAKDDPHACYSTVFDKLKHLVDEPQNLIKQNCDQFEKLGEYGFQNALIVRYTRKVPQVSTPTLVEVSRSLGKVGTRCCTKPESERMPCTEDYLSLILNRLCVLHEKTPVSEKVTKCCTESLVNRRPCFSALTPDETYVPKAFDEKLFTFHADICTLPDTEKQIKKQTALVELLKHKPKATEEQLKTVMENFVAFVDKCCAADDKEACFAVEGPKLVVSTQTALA
Summary of the method: (§4)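 BSA (32 mg) with 2 mg apomorphine HCl hemihydrate plus tritiated [8,9-3H2]apomorphine at the level stated, in pH 7.4 phosphate buffer, 2.1 mL total, incubated 1 h. Incubates were extracted twice with ethyl acetate. Protein-bound radioactivity was measured by LSC after one of three workups: perchloric acid precipitation with repeated trifluoroacetic acid-ethanol washes; Sephadex G-25 gel filtration in 1% sodium lauryl sulfate buffer; or 4-day dialysis.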

Albumin [24] = target: T1, Albumin; test: Covalent binding of compound to serum albumin after 1 hr when the level of [8,9-3H2]-1is 2.0 dpm *10e6 expressed as mol of drug/mol of serum albumin; conditions: cattle; summary of the method: as §4
Albumin [25] = target: T1, Albumin; test: Covalent binding of compound to serum albumin after 1 hr when the level of [8,9-3H2]-1is 2.2 dpm *10e6; conditions: cattle; summary of the method: as §4
Albumin [26] = target: T1, Albumin; test: Covalent binding of compound to serum albumin after 1 hr when the level of [8,9-3H2]-1is 2.3 dpm *10e6; conditions: cattle; summary of the method: as §4
Albumin [27] = target: T1, Albumin; test: Covalent binding of compound to serum albumin after 1 hr when the level of [8,9-3H2]-1is 2.3 dpm *10e6 expressed as mol of drug/mol of BSA; conditions: cattle; summary of the method: as §4
Albumin [28] = target: T1, Albumin; test: (§5) Covalent binding of compound to serum albumin after 1 hr when the level of [8,9-3H2]-1is 2.6 dpm *10e6; conditions: cattle; summary of the method: as §4
Albumin [29] = target: T1, Albumin; test: Covalent binding of compound to serum albumin after 1 hr when the level of [8,9-3H2]-1is 2.6 dpm *10e6 expressed as mol of drug/mol of serum albumin; conditions: cattle; summary of the method: as §4
Albumin [30] = target: T1, Albumin; test: as §5; conditions: cattle; summary of the method: as §4; remark: listed apart in the source
Albumin [31] = target: T1, Albumin; test: Covalent binding of compound to serum albumin after 1 hr when the level of [8,9-3H2]-1is 2.7 dpm *10e6; conditions: cattle; summary of the method: as §4
Albumin [32] = target: T1, Albumin; test: Covalent binding of compound to serum albumin after 1 hr when the level of [8,9-3H2]-1is 2.7 dpm *10e6 expressed as mol of drug/mol of serum albumin; conditions: cattle; summary of the method: as §4
Mus musculus [33] = species: Mus musculus; test: Percentage of covalently bound total in forebrain without striatum of mouse; assay type: functional
Summary of the method: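 Male CD-1 mice (~35 g, n=10) given apomorphine 30 mg/kg with [3H]-apomorphine (0.153 mCi/kg) ip daily for 14 days, killed 24 h after the last dose. Plasma from infraorbital sinus; brain split into striatum, cerebellum, forebrain without striatum. Protein-bound radioactivity expressed as µg/g protein (albumin equivalent; plasma µg/mL) and as % of total tissue radioactivity.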

Mus musculus [34] = species: Mus musculus; test: Ratio of accumulation of radioactivity from 14 to 1 day in extractable reactivity in plasma; assay type: functional
Summary of the method: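 Male CD-1 mice (~35 g, 10 per group) received 1 at 30 mg/kg ip with [³H]-1 (0.153 mCi/kg), once or daily for 14 days, with free access to food and water. At 24 h after the last dose, plasma (infraorbital sinus), brain regions, kidney, liver and GI tract were taken for radioactivity counting. The accumulation ratio is radioactivity after 14 doses divided by radioactivity after 1 dose.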

Albumin [35] = target: T1, Albumin; test: Covalent binding of compound to serum albumin after 1 hr when the level of [8,9-3H2]-1is 2.2 dpm *10e6 expressed as mol of drug/mol of serum albumin; conditions: cattle; summary of the method: as §4

CN1CCc2cccc3c2[C@H]1Cc1ccc(O)c(O)c1-3 [APOMORPHINE] was tested, and the Accumulation (Mus musculus [1]) was 1.42 µg/mL, the Accumulation (Mus musculus [2]) was 0.561 µg/mL and the Binding (Homo sapiens [3]) was 94.9%. It also gave a Binding (Sus scrofa [4]) of 93%, a Binding (Sus scrofa [5]) of 93.5% and a Binding (Sus scrofa [6]) of 86.8%. For the same molecule, the Binding (Sus scrofa [7]) was 86.2%, the Binding (Homo sapiens [8]) was 96.8% and the Binding (Homo sapiens [9]) was 97.8%. The Binding (Homo sapiens [10]) was 95.3% and 96.9%, the Binding (Homo sapiens [11]) was 96.6% and the Binding (Homo sapiens [12]) was 96.6%. For the same molecule, the Binding (Homo sapiens [13]) was 94.9%, the Binding (Sus scrofa [14]) was 90.4% and the Binding (Sus scrofa [15]) was 87%. The Binding (Sus scrofa [16]) was 94.8%, the Binding (Sus scrofa [17]) was 85.7% and the Binding (Rattus norvegicus [18]) was 91.3%. It also gave a Binding (Rattus norvegicus [19]) of 90.4%, a Binding (Rattus norvegicus [20]) of 90.7% and a Binding (Rattus norvegicus [21]) of 90.4%. The Binding (Rattus norvegicus [22]) was 89.1%, the Binding (Albumin [23]) was 4848 dpm mg-1 and the Binding (Albumin [24]) was 3 M of drug (M of BSA)-1. For the same molecule, the Binding (Albumin [25]) was 3850 dpm mg-1, the Binding (Albumin [26]) was 6215 dpm mg-1 and the Binding (Albumin [27]) was 3.4 M of drug (M of BSA)-1. The Binding (Albumin [28]) was 8238 dpm mg-1 and 9938 dpm mg-1, the Binding (Albumin [29]) was 4 M of drug (M of BSA)-1 and 4.8 M of drug (M of BSA)-1 and 4.4 M of drug (M of BSA)-1 and the Binding (Albumin [30]) was 9063 dpm mg-1. For the same molecule, the Binding (Albumin [31]) was 8465 dpm mg-1 and 12693 dpm mg-1, the Binding (Albumin [32]) was 4 M of drug (M of BSA)-1 and 5.9 M of drug (M of BSA)-1 and the Binding (Mus musculus [33]) was 1.62%. The Ratio (Mus musculus [34]) was 2.6 and the Binding (Albumin [35]) was 2.1 M of drug (M of BSA)-1.
